Test results: ChEMBL document CHEMBL4265911, “The synthesis and kinetic evaluation of aryl α-aminophosphonates as novel inhibitors of T. cruzi trans-sialidase” (Eur J Med Chem, 2018)

Assays:
Trans-sialidase [1] = target: T1, Trans-sialidase (Trypanosoma cruzi, UniProt Q26964); experiment: Inhibition of Trypanosoma cruzi trans-sialidase using CF3MuSA as substrate by UV/visible spectrophotometric method
T1 sequence (Q26964 whole entry): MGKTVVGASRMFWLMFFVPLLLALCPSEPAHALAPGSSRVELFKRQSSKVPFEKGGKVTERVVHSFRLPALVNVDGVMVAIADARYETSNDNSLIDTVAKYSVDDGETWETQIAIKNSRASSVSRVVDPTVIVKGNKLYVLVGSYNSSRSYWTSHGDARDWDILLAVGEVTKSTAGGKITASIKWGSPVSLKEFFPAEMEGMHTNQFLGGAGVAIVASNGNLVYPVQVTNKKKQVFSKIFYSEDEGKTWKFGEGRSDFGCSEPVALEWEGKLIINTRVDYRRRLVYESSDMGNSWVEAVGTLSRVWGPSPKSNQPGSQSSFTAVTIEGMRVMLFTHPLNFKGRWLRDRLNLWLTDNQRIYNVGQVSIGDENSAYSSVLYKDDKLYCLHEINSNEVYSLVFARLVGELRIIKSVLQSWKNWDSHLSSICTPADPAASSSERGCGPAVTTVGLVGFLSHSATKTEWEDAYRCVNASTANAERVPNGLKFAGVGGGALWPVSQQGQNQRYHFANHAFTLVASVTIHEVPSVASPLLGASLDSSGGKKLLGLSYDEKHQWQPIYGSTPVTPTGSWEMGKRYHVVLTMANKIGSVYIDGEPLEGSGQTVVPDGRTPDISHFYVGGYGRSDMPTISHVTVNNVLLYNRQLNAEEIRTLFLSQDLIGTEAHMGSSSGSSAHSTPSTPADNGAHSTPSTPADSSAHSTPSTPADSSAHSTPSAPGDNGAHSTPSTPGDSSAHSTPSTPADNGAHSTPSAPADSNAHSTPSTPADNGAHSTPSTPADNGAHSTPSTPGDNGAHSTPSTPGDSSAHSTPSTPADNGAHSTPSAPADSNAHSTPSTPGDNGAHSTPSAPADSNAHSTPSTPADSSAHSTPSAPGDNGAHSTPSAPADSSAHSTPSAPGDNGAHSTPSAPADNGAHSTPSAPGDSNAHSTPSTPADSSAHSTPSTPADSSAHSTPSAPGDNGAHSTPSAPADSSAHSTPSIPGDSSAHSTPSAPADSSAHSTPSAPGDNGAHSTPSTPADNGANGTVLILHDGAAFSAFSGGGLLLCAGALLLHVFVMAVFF

Trans-sialidase [2] = target: T1, Trans-sialidase; experiment: Inhibition of recombinant HisA-tagged Trypanosoma cruzi trans-sialidase expressed in Escherichia coli BL21 (DE3) using MuNANA as substrate pretreated for 10 mins followed by substrate addition by fluorescence assay
Summary of the method: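 Continuous fluorometric hydrolysis assay at 35°C in 20mM Tris-HCl, 50mM NaCl, pH 7.5, 0.01% Triton X100. TcTS (50 µg/mL) was preincubated 10 min with at least seven inhibitor levels (1 µM–15 mM), then MuNANA (200 µM) was added. 4-Methylumbelliferone was read at ex 360/em 460 nm, with rate taken as the linear-region slope. IC50 was set at 50% activity loss versus the no-inhibitor control; n=3 independent experiments.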

Trans-sialidase [3] = target: T1, Trans-sialidase; experiment: Non-competitive inhibition of recombinant HisA-tagged Trypanosoma cruzi trans-sialidase expressed in Escherichia coli BL21 (DE3) using varying levels of MuNANA as substrate by Lineweaver-burk plot analysis
Summary of the method: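 TcTS residual hydrolytic activity was measured with MuNANA at 0–400 µM across several set inhibitor concentrations, using the fluorometric method at 35°C and pH 7.5. Km/Vmax came from nonlinear fitting. Ki was fitted with competitive, non-competitive, uncompetitive and mixed models, and the best-fitting model was assigned as the mode. Lineweaver-Burk double-reciprocal plots were made at each inhibitor level.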

[4] = Selectivity ratio of IC50 for Clostridium perfringens neuraminidase to IC50 for recombinant HisA-tagged Trypanosoma cruzi trans-sialidase expressed in Escherichia coli BL21 (DE3)
Sialidase A = Sialidase A (Streptococcus pneumoniae, UniProt P62575); experiment: Inhibition of Streptococcus pneumoniae neuraminidase A using MuNANA as substrate pretreated for 10 mins followed by substrate addition by fluorescence assay
[5] = Selectivity ratio of IC50 for Streptococcus pneumoniae neuraminidase A to IC50 for recombinant HisA-tagged Trypanosoma cruzi trans-sialidase expressed in Escherichia coli BL21 (DE3)
Sialidase = target: T2, Sialidase (Clostridium perfringens, UniProt P10481); experiment: Inhibition of Clostridium perfringens neuraminidase using MuNANA as substrate pretreated for 10 mins followed by substrate addition by fluorescence assay
T2 sequence (P10481 whole entry): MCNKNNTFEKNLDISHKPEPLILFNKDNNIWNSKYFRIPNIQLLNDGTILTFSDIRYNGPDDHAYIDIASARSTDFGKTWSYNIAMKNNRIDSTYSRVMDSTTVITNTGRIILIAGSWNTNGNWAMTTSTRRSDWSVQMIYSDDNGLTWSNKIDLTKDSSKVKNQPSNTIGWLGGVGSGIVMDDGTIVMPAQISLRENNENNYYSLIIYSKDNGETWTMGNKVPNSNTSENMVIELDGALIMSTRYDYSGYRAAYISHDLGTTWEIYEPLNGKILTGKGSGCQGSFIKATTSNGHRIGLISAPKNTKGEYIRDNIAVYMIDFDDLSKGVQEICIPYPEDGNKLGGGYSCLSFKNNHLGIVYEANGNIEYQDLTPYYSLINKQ

[6] = Solubility of the compound in pH 7.5 Tris-HCl buffer at >7.5 mM; format: physicochemical
Trans-sialidase [7] = target: T1, Trans-sialidase; experiment: Inhibition of Trypanosoma cruzi trans-sialidase
Summary of the method: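 TcTS, point-mutated to aid crystallisation and expressed in E. coli BL21(DE3), at 50 µg/mL; pre-incubated 10 min at 35°C with ≥7 inhibitor levels (1 µM–15 mM). MuNANA (200 µM) then added. Buffer: 20 mM Tris-HCl, 50 mM NaCl, pH 7.5, 0.01% Triton X100. Continuous fluorescence (ex 360/em 460 nm), slope RFU/min. IC50 versus no-inhibitor control; n=3 independent experiments.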

Trans-sialidase [8] = target: T1, Trans-sialidase; experiment: Inhibition of recombinant Trypanosoma cruzi trans-sialidase expressed in Escherichia coli BL21 (DE3) using MuNANA as substrate after 10 mins in presence of [D-glucose-1-14C]lactose by liquid scintillation counting method
[9] = compound: OC[C@@H](O)[C@@H](O[C@@H]1O[C@H](CO)[C@H](O)[C@H](O)[C@H]1O)[C@H](O)[C@@H](O)CO; experiment: Inhibition of recombinant HisA-tagged Trypanosoma cruzi trans-sialidase expressed in Escherichia coli BL21 (DE3) using 3-sialyl-lactose as donor measured after 15 mins by HPAEC-PAD

Sialidase A, sequence (P62575 whole entry): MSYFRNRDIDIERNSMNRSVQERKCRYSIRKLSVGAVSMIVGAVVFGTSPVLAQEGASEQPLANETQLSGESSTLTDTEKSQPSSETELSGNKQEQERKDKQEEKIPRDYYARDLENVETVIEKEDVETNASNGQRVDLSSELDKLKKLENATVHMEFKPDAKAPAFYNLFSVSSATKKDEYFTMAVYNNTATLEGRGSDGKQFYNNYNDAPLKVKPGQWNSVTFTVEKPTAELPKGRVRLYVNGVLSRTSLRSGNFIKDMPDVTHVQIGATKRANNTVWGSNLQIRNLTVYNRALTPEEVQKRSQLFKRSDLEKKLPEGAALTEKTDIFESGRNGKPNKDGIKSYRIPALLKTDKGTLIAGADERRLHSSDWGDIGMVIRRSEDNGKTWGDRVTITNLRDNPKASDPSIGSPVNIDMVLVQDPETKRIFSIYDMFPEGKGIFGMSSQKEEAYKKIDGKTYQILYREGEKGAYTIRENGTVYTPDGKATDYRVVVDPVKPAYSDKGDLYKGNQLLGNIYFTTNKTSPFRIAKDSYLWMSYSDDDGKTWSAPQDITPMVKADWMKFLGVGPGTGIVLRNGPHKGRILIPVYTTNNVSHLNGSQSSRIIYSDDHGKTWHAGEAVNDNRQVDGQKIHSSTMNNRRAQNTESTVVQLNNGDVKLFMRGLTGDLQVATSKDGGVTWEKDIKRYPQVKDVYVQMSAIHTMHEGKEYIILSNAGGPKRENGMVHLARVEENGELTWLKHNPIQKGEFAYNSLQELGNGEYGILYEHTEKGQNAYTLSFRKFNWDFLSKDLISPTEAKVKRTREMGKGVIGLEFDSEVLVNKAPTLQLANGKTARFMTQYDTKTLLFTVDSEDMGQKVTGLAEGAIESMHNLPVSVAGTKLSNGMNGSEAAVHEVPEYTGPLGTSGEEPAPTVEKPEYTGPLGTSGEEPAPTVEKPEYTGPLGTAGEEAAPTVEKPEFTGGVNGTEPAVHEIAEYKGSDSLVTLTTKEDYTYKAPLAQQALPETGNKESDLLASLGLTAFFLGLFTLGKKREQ

Question: With `Cc1ccc(S(=O)(=O)Nc2ccc(C(=O)/C=C/c3ccc(O)c(O)c3)cc2)cc1` as the molecule, how does the IC50 (Trans-sialidase [1]) read?
Answer: The IC50 was 0.9 µM.

Question: What does the source list for `CC(=O)Nc1ccc(C(Nc2cccc3ccccc23)P(=O)(O)O)cc1` (racemic)?
Answer: IC50 (Trans-sialidase [2]): 230 µM; Ki (Trans-sialidase [3]): 190 µM

Question: For `O=P(O)(O)C(Nc1ccccc1-c1ccccc1)c1ccccc1` (racemic), which IC50 (Trans-sialidase [2]) is on record?
Answer: The IC50 was 630 µM.

Question: Which results are given for `O=P(O)(O)C(Nc1cccc2ccccc12)c1ccccc1` (racemic)?
Answer: IC50 (Trans-sialidase [2]): 470 µM; Ki (Trans-sialidase [3]): 430 µM

Question: Which IC50 (Trans-sialidase [2]) does the source give for `O=P(O)(O)C(Nc1cccc2ccccc12)c1ccc(C(F)(F)F)cc1` (racemic) here?
Answer: The IC50 was 290 µM.

Question: What does the source list for `O=[N+]([O-])c1ccc(C(Nc2cccc3ccccc23)P(=O)(O)O)cc1` (racemic)?
Answer: IC50 (Trans-sialidase [2]): 210 µM; Ratio IC50 [4]: 7 to 12; Ki (Trans-sialidase [3]): 140 µM; IC50 (Sialidase A): 1410 µM; Ratio IC50 [5]: 7 to 12; IC50 (Sialidase): 2390 µM

Question: With `O=P(O)(O)C(Nc1cccc2ccccc12)c1cc(C(F)(F)F)cc(C(F)(F)F)c1` (racemic) as the molecule, how does the IC50 (Trans-sialidase [2]) read?
Answer: Its IC50 is 2350 µM.

Question: For `O=P(O)(O)C(Nc1ccc2ccccc2c1)c1ccccc1` (racemic), which IC50 (Trans-sialidase [2]) is on record?
Answer: Its IC50 is 510 µM.

Question: With `COc1ccc(C(Nc2cccc3ccccc23)P(=O)(O)O)cc1` (racemic) as the molecule, how does the IC50 (Trans-sialidase [2]) read?
Answer: Its IC50 is 270 µM.

Question: With `O=P(O)(O)C(Nc1cccc2ccccc12)c1ccc(Cl)cc1` (racemic) as the molecule, how does the IC50 (Trans-sialidase [2]) read?
Answer: The IC50 was 710 µM.

Question: For `O=P(O)(O)C(Nc1ccccc1)c1ccccc1` (racemic), which solubility [6] is on record?
Answer: The solubility was “Soluble”.

Question: What about the IC50 (Trans-sialidase [2]) of the same molecule?
Answer: Its IC50 is greater than 7500 µM.

Question: Which Ki (Trans-sialidase [7]) does the source give for `Cc1ncc(COP(=O)(O)O)c(C=O)c1O` [PYRIDOXAL PHOSPHATE ANHYDROUS] here?
Answer: The Ki was 7300 µM.

Question: For `O=P(O)(O)C(Nc1cccc(-c2ccccc2)c1)c1ccccc1` (racemic), which IC50 (Trans-sialidase [2]) is on record?
Answer: Its IC50 is 5580 µM.

Question: With `CC(=O)N[C@H]1[C@H]([C@H](O)[C@H](O)CO)OC(C(=O)O)=C[C@@H]1O` [NEU5AC2EN] as the molecule, how does the Ki (Trans-sialidase [8]) read?
Answer: The Ki was 12300 µM.

B1: Trans-sialidase (Trypanosoma cruzi), Q26964 (protein)
chain: T1 sequence (Q26964 whole entry)
Question: Which Km [9] does the source give for B1 here?
Answer: Its Km is 260 µM.
